Test results: ChEMBL document CHEMBL5678818, “Discovery of potent SOS1 inhibitors that block RAS activation via disruption of the RAS-SOS1 interaction” (Proc Natl Acad Sci U S A, 2019)
Several values for one entry are separate records, joined by “and”; a condition that tells them apart may be missing. Equal values may be shown once.

Assays:
[1] = system: Tyrosine-protein kinase ABL1 (Homo sapiens), P00519 [Q252H]; test: Inhibition of nonphosphorylated ABL1 Q252H mutant (unknown origin) assessed as residual activity at 1000 nM by KINOMEscan analysis relative to control
[2] = system: Epidermal growth factor receptor (Homo sapiens), P00533 [G719C]; test: Inhibition of EGFR G719C mutant (unknown origin) assessed as residual activity at 1000 nM by KINOMEscan analysis relative to control
[3] = biological target: T1, Mitogen-activated protein kinase kinase kinase 2 (Homo sapiens) (UniProt Q9Y2U5); test: Inhibition of MAP3K2 (unknown origin) assessed as residual activity at 1000 nM by KINOMEscan analysis relative to control
T1 sequence (whole entry): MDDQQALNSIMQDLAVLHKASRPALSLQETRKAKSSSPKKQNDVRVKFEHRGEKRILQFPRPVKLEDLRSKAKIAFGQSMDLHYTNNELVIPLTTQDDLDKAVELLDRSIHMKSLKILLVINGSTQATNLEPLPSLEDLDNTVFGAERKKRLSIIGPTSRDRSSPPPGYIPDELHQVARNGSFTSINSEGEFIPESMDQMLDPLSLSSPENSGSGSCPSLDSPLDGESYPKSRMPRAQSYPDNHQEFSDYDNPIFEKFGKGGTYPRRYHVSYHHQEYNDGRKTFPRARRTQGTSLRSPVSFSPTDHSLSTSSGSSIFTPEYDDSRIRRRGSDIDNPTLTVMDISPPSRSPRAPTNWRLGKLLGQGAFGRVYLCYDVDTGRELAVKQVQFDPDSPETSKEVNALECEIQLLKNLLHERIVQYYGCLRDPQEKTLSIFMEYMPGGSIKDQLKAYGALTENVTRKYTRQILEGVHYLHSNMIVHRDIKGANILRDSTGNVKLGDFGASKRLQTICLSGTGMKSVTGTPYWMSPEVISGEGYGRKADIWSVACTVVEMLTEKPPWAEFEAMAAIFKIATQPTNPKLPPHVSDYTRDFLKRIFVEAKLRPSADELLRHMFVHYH

[4] = biological target: Cyclin-dependent kinase 17 (Homo sapiens) (UniProt Q00537); test: Inhibition of PCTK2 (unknown origin) assessed as residual activity at 1000 nM by KINOMEscan analysis relative to control
Sequence of Cyclin-dependent kinase 17 (Homo sapiens) (Q00537 whole entry, looked up): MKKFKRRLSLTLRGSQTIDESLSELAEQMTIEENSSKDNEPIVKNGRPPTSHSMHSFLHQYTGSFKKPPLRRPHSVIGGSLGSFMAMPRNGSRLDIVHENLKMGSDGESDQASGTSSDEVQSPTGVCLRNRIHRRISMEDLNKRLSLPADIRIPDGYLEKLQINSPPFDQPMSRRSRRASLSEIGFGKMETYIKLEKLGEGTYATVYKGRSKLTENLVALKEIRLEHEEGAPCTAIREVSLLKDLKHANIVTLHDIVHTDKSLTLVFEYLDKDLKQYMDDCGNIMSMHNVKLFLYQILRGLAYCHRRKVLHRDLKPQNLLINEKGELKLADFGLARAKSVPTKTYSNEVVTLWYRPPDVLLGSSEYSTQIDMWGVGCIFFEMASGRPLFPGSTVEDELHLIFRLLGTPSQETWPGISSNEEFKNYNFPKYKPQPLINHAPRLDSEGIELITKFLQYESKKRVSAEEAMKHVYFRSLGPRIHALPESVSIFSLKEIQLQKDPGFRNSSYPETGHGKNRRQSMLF

[5] = biological target: T2, 3-phosphoinositide-dependent protein kinase 1 (Homo sapiens) (UniProt O15530); test: Inhibition of PDPK1 (unknown origin) assessed as residual activity at 1000 nM by KINOMEscan analysis relative to control
T2 sequence (whole entry): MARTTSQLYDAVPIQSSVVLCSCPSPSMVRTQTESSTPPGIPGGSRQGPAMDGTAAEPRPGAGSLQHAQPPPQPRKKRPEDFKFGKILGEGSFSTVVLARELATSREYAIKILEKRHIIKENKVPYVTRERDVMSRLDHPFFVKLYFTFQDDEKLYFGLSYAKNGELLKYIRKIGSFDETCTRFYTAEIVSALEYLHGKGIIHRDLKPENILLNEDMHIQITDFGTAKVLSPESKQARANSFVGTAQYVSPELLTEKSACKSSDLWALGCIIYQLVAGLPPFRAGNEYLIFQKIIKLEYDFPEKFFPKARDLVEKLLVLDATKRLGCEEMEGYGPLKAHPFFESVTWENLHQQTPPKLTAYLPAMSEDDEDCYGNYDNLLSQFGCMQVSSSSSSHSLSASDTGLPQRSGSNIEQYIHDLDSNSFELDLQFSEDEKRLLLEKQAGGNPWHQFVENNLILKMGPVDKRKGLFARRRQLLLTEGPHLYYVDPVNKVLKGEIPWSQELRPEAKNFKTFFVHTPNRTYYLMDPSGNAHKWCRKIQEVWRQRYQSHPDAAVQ

[6] = biological target: Serine/threonine-protein kinase tousled-like 2 (Homo sapiens) (UniProt Q86UE8); test: Inhibition of TLK2 (unknown origin) assessed as residual activity at 1000 nM by KINOMEscan analysis relative to control
Sequence of Serine/threonine-protein kinase tousled-like 2 (Homo sapiens) (Q86UE8 whole entry, looked up, the tested form may be a part): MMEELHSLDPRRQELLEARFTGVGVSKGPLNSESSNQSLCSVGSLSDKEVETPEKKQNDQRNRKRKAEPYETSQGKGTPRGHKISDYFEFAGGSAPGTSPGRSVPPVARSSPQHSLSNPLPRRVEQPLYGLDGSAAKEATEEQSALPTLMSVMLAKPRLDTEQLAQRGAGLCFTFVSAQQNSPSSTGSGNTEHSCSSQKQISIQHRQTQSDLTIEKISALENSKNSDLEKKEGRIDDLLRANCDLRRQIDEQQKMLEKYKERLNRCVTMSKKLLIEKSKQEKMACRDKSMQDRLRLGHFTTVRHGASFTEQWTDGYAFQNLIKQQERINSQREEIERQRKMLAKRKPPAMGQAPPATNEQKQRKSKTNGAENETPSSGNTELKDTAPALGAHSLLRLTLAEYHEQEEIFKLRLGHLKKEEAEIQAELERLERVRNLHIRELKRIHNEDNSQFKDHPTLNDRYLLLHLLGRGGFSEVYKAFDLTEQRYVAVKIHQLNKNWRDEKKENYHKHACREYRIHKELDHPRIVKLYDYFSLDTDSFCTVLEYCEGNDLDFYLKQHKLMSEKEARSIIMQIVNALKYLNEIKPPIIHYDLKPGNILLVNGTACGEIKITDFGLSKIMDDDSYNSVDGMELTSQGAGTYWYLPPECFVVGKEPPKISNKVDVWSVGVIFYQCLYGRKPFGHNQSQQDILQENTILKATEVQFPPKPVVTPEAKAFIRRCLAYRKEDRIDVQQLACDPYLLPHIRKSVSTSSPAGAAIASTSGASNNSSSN

[7] = biological target: T3, Son of sevenless homolog 1 (Homo sapiens) (UniProt Q07889); test: Binding affinity to N-terminal His10-tagged wild-type recombinant human SOS1 catalytic domain (564 to 1049 residues) expressed in Escherichia coli assessed as change in enthalpy by ITC analysis
T3 sequence (whole entry): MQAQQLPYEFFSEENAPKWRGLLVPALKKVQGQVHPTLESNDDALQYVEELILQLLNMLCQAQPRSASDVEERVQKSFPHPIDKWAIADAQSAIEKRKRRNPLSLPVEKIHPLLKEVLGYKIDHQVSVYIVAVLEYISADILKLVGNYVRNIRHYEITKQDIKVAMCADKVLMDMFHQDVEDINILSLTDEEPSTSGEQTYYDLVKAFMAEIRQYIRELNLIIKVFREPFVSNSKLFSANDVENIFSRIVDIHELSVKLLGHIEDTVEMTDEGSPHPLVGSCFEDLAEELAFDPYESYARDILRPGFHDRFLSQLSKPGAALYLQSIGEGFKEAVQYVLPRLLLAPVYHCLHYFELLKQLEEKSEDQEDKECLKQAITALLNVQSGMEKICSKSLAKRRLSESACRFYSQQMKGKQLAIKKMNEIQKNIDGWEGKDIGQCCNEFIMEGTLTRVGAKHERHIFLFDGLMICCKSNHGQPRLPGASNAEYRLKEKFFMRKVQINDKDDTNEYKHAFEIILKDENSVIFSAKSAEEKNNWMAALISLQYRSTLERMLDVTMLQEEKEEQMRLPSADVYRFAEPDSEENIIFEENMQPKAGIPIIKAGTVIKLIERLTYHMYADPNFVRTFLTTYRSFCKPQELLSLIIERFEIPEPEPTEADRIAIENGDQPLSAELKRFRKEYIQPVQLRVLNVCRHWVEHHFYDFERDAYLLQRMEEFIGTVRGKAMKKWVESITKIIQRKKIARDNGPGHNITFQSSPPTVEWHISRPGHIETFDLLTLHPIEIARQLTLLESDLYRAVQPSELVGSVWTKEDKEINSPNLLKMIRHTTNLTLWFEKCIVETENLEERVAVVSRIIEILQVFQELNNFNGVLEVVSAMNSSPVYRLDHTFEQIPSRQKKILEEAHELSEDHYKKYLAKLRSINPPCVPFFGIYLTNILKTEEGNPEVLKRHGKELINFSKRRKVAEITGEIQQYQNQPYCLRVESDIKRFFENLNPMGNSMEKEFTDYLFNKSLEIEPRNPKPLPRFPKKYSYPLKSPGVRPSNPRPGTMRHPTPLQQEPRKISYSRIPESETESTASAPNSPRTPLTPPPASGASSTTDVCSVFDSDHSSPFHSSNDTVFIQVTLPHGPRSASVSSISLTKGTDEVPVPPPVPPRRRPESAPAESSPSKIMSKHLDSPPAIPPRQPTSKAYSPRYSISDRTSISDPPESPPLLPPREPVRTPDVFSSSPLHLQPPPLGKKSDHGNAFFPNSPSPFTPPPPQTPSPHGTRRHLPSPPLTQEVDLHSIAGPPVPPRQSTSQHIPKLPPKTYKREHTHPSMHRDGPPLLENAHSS
Method in brief: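 SOS1cat was titrated into a solution of the test ligand. Integrated injection enthalpies were plotted against the protein-to-compound molar ratio and fitted to derive the thermodynamic binding parameters.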

Compound | Activity [1] [%] | Activity [2] [%] | Activity [3] [%] | Activity [4] [%] | Activity [5] [%] | Activity [6] [%] | deltaH [7]
COc1cc2nc(C)nc(N[C@H](C)c3cccc(-c4cn[nH]c4)c3)c2cc1OC | 45 | 77 | 76 | 83 | 97 | 83 | 
COc1cc2ncnc(N[C@H](C)c3cccc4ccccc34)c2cc1OC | 100 | 1.6 | 100 | 100 | 88 | 77 | -14.1 kcal/mol
CNCc1ccccc1-c1csc([C@@H](C)Nc2nc(C)nc3cc(OC)c(OC)cc23)c1 [BAY-293] |  |  |  |  |  |  | -16.1 kcal/mol and -17.9 kcal/mol
